From ChEMBL document CHEMBL4680079, “Discovery of a Quinoline-4-carboxamide Derivative with a Novel Mechanism of Action, Multistage Antimalarial Activity, and Potent in Vivo Efficacy” (J Med Chem, 2016)
≈ marks a conversion by molar mass, not a printed value.

Experiments:
Plasmodium falciparum [1] = test: Antiplasmodial activity against chloroquine-sensitive Plasmodium falciparum 3D7 infected in human red blood cells assessed as growth inhibition by SYBR Green fluorescence assay; format: functional, organism-based, RBC; settings: 3D7, Erythrocyte
How it was run: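 P. falciparum 3D7 grown in 5% human red cells in RPMI 1640 (pH 7.3) with 0.5% Albumax II, hypoxanthine and gentamicin at 37°C under 1% O₂/3% CO₂. Growth measured by SYBR green fluorescence (ex 485/em 528 nm), with mefloquine as assay control. EC50 calculated.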

[2] = Intrinsic clearance in CD1 mouse liver microsomes at 0.5 uM in presence of NADPH incubated upto 30 mins by UPLC-MS/MS analysis; format: ADME, Microsome; settings: 0.5 h
How it was run: (§1)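 Compound at 0.5 μM incubated with female CD1 mouse, male Sprague-Dawley rat or pooled human liver microsomes (0.5 mg/mL, 50 mM potassium phosphate, pH 7.4). Reaction started with excess NADPH. Samples taken at 0-30 min, quenched in acetonitrile, analysed by UPLC-MS/MS. Verapamil used as control, single time course.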

[3] = Permeability of the compound at 10 uM incubated for 5 hrs by UPLC-MS/MS analysis based PAMPA method; format: ADME; settings: read-out: permeability
How it was run: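 PAMPA run on a lipid-oil-lipid tri-layer filter at pH 7.4. Compound at 10 μM in PBS (DMSO ≤5%) in donor wells, PBS in acceptor wells, kept 5 h at room temperature. Both compartments quantified by UPLC-MS/MS. Data accepted only when recovery exceeded 70%.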

HepG2 = test: Antiproliferative activity against human HepG2 cells assessed as reduction in cell viability; format: cell-based
[4] = Kinetic aqueous solubility of the compound by laser nephelometry; format: physicochemical; settings: read-out: Kinetic_solubility
How it was run: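 Kinetic solubility measured by laser nephelometry. DMSO serial dilutions diluted into water to give final 100–5 μg/mL at 1.0% DMSO. Read immediately, in triplicate aliquots.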

Plasmodium berghei [5] = test: Antiplasmodial activity against Plasmodium berghei ANKA infected in NMRI mouse assessed as reduction in parasitemia at 10 mg/kg, po QD for 4 days; format: functional; design: scale not given: the % may be the effect or the level left; settings: time 4 day
How it was run: (§2)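 Female NMRI mice (n=3 per group, randomized, not blinded) infected with GFP-transfected P. berghei ANKA. Oral dosing once daily for 4 days in 10% DMSO/40% PEG400/50% water or HPMC suspension vehicle. Parasitaemia measured by flow cytometry on blood collected 96 h after infection. Mice watched for toxicity over 4 h post-dose each day.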

Plasmodium berghei [6] = test: Antiplasmodial activity against Plasmodium berghei ANKA infected in NMRI mouse assessed as survival days at 10 mg/kg, po QD for 4 days; format: functional; settings: time 4 day
Plasmodium berghei [7] = test: Antiplasmodial activity against Plasmodium berghei infected in NMRI mouse assessed as reduction in parasitemia at 3 mg/kg, po QD for 4 days; format: functional; design: scale not given: the % may be the effect or the level left; settings: time 4 day; how it was run: as §2
Plasmodium berghei [8] = test: Antiplasmodial activity against Plasmodium berghei ANKA infected in NMRI mouse assessed as survival days at 3 mg/kg, po QD for 4 days; format: functional; settings: time 4 day
Plasmodium berghei [9] = test: Antiplasmodial activity against Plasmodium berghei ookinete form assessed as growth inhibition incubated for 22 hrs by GFP-based fluorescence microscopic analysis; format: functional, organism-based
Plasmodium yoelii = test: Antiplasmodial activity against Plasmodium yoelli liver stage forms; format: functional, organism-based
Plasmodium falciparum [10] = test: Antiplasmodial activity against late stage (IV/V) Plasmodium falciparum NF54 gametocytes transfected with GFP-LUC assessed as growth inhibition incubated for 72 hrs by mitotracker Red-CMXROS dye based fluorescence microscopic analysis; format: functional, organism-based; settings: NF54, 72 h
How it was run: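 NF54 pfs16-LUC-GFP stage IV–V gametocytes (10% parasitaemia, 0.1% haematocrit) exposed to compound in 0.4% DMSO, three concentrations per log, for 72 h at 37°C under 5% CO2/5% O2/90% N2. MitoTracker Red CM-H2Xros then added for 16 h and viable gametocytes counted by imaging.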

MRC5 = test: Antiproliferative activity against human MRC5 cells assessed as reduction in cell viability after 68 hrs by resazurin dye based fluorescence assay; settings: MRC5, 68 h
How it was run: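 MRC-5 fibroblasts plated overnight as monolayers, exposed to compound pre-diluted in MEM for 68 h. Resazurin then added (final 50 μM) for 3 h, fluorescence read at ex 528/em 590 nm. Signal converted to % inhibition against high- and no-inhibition controls. Plates accepted at Z' > 0.5.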

[11] = Intrinsic clearance in human liver microsomes at 0.5 uM in presence of NADPH incubated upto 30 mins by UPLC-MS/MS analysis; format: ADME, Microsome; settings: 0.5 h; how it was run: as §1
[12] = target: Voltage-gated inwardly rectifying potassium channel KCNH2 (Homo sapiens, UniProt Q12809); test: Inhibition of human ERG by IonWorks patch-clamp electrophysiology method
How it was run: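 hERG K⁺ channel inhibition measured by IonWorks patch-clamp electrophysiology. Eight-point concentration-response curves made from 3-fold serial dilutions down from the maximum final assay concentration. Each curve generated on 2 occasions.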

[13] = Clearance in NMRI mouse blood at 3 mg/kg, iv administered as bolus dose by UPLC-MS/MS analysis; format: ADME, organism-based
How it was run: (§3)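 Intravenous bolus solution, 3 mg free base/kg (5 mL/kg; 10% DMSO, 90% saline), given to female NMRI mice (n=3). Compound level in blood determined by UPLC-MS/MS. PK parameters derived from the blood concentration-time curve.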

[14] = Volume of distribution at steady state in NMRI mouse at 3 mg/kg, iv administered as bolus dose by UPLC-MS/MS analysis; format: ADME, organism-based; settings: in vivo, read-out: Vdss; how it was run: as §3
[15] = Half-life in NMRI mouse at 3 mg/kg, iv administered as bolus dose by UPLC-MS/MS analysis; format: ADME, organism-based; settings: in vivo; how it was run: as §3
[16] = Cmax in NMRI mouse at 10 mg/kg, po administered as gavage by UPLC-MS/MS analysis; format: ADME, organism-based; design: route oral, dose 10 mg/kg; settings: in vivo
How it was run: (§4)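 Female NMRI mice (n=3) dosed by oral gavage as a solution at 10 mg free base/kg (10 mL/kg; vehicle 5 or 10% DMSO, 40% PEG400). Blood levels measured by UPLC-MS/MS. Parameters derived from the blood concentration-time curve.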

[17] = AUC in NMRI mouse at 10 mg/kg, po administered as gavage by UPLC-MS/MS analysis; format: ADME, organism-based; design: dose 10 mg/kg; settings: in vivo; how it was run: as §4
[18] = Tmax in NMRI mouse at 10 mg/kg, po administered as gavage by UPLC-MS/MS analysis; format: ADME, organism-based; settings: in vivo; how it was run: as §4
[19] = Oral bioavailability in NMRI mouse at 10 mg/kg administered via gavage by UPLC-MS/MS analysis; format: ADME, organism-based; settings: in vivo; how it was run: as §4
Plasmodium berghei [20] = test: Antiplasmodial activity against Plasmodium berghei ANKA infected in NMRI mouse assessed as reduction in parasitemia at 30 mg/kg, po QD for 4 days; format: functional; design: scale not given: the % may be the effect or the level left; settings: time 4 day; how it was run: as §2
Plasmodium berghei [21] = test: Antiplasmodial activity against Plasmodium berghei ANKA infected in NMRI mouse assessed as survival days at 30 mg/kg, po QD for 4 days; format: functional; settings: time 4 day
Plasmodium berghei [22] = test: Antiplasmodial activity against Plasmodium berghei ANKA infected in NMRI mouse assessed as reduction in parasitemia at 1 mg/kg, po QD for 4 days; format: functional; design: scale not given: the % may be the effect or the level left; settings: time 4 day; how it was run: as §2
Plasmodium berghei [23] = test: Antiplasmodial activity against Plasmodium berghei ANKA infected in NMRI mouse assessed as survival days at 1 mg/kg, po QD for 4 days; format: functional; settings: time 4 day
Plasmodium berghei [24] = test: Antiplasmodial activity against GFP-transfected Plasmodium berghei ANKA infected in NMRI mouse assessed as reduction in parasitemia by measuring effective dose administered once daily oral dose for 4 days; format: functional; settings: 96 h, time 4 day; how it was run: as §2
[25] = Intrinsic clearance in Sprague-Dawley rat liver microsomes at 0.5 uM in presence of NADPH incubated upto 30 mins by UPLC-MS/MS analysis; format: ADME, Microsome; settings: 0.5 h; how it was run: as §1
[26] = Clearance in Sprague-Dawley rat blood at 1 mg/kg, iv administered as bolus dose by UPLC-MS/MS analysis; format: ADME, organism-based
How it was run: (§5)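 Male Sprague Dawley rats (n=3/route) received an iv bolus solution at 1 mg free base/kg (5 mL/kg; 5% DMSO in saline). Blood sampled from 5 min to 30 or 48 h post-dose, mixed with two volumes water, frozen, then analysed by UPLC-MS/MS. Parameters derived from the blood concentration-time curve.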

[27] = Volume of distribution at steady state in Sprague-Dawley rat at 1 mg/kg, iv administered as bolus dose by UPLC-MS/MS analysis; format: ADME, organism-based; settings: Sprague-Dawley, in vivo, read-out: Vdss; how it was run: as §5
[28] = Half-life in Sprague-Dawley rat at 1 mg/kg, iv administered as bolus dose by UPLC-MS/MS analysis; format: ADME, organism-based; settings: Sprague-Dawley, in vivo; how it was run: as §5
[29] = Cmax in Sprague-Dawley rat at 3 mg/kg, po administered via gavage by UPLC-MS/MS analysis; format: ADME, organism-based; design: route oral, dose 3 mg/kg; settings: in vivo
How it was run: (§6)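 Oral gavage solution, 3 mg free base/kg (10 mL/kg; 0.5% w/v HPMC, 0.4% v/v Tween 80, 0.5% v/v benzyl alcohol), given to male Sprague Dawley rats (n=3). Blood taken at 5, 15, 30 min and 1, 2, 4, 6, 8, 24, 30 h, mixed with two volumes water, analysed by UPLC-MS/MS.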

[30] = Tmax in Sprague-Dawley rat at 3 mg/kg, po administered via gavage by UPLC-MS/MS analysis; format: ADME, organism-based; settings: in vivo; how it was run: as §6
[31] = AUC in Sprague-Dawley rat at 3 mg/kg, po administered via gavage by UPLC-MS/MS analysis; format: ADME, organism-based; design: dose 3 mg/kg; settings: in vivo; how it was run: as §6
[32] = Oral bioavailability in Sprague-Dawley rat at 3 mg/kg administered via gavage by UPLC-MS/MS analysis; format: ADME, organism-based; settings: in vivo; how it was run: as §6

Chain of Voltage-gated inwardly rectifying potassium channel KCNH2 (Q12809 whole entry): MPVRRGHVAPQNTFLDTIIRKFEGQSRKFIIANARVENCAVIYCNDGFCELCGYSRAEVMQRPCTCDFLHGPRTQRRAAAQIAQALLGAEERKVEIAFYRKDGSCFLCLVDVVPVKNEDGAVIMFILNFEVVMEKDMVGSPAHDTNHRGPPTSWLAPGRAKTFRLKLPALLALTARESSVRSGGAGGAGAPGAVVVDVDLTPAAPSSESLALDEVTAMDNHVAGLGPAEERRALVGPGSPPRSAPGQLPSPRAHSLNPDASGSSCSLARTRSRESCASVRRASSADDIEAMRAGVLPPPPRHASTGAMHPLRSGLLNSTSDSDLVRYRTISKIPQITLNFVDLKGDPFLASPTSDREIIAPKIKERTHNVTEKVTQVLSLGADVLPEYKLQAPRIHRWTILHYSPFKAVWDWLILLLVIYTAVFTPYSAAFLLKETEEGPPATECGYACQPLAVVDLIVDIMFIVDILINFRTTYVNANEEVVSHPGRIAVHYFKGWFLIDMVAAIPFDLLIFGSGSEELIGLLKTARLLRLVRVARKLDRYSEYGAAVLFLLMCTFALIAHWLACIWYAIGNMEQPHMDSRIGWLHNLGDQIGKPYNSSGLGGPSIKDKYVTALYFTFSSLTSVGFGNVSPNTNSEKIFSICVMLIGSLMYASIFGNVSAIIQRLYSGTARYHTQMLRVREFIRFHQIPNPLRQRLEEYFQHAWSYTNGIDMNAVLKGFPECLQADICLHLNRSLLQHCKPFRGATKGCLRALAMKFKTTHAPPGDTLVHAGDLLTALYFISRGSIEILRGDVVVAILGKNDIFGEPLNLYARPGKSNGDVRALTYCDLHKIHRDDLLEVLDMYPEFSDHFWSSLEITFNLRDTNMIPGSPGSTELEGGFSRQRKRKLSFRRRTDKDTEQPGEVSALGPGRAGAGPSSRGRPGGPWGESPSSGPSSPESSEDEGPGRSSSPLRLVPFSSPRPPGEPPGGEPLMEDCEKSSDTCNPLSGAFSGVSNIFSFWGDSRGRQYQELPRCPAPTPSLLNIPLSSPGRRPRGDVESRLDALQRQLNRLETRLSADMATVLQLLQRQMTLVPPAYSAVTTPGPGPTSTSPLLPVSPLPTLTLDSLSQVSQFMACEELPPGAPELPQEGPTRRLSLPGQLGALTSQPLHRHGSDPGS

Compound	EC50 (Plasmodium falciparum [1])	CLH [2]	Papp at 5 h, 10 µM [3]	EC50 (HepG2)	solubility kinetic [4]	Activity (Plasmodium berghei [5])	Survival (Plasmodium berghei [6])	Activity (Plasmodium berghei [7])	Survival (Plasmodium berghei [8])	EC50 (MRC5)	CLH [11]	Activity (Plasmodium berghei [22])	Survival (Plasmodium berghei [23])	other results
O=C(NCCNC1CC1)c1cc(-c2ccc(CN3CCOCC3)cc2)nc2ccc(F)cc12	2 nM	2 mL/min/g	4.9 ×10⁻⁶ cm/s	> 50000 nM	–	–	–	–	–	–	–	–	–	–
O=C(NCCN1CCC1)c1cc(-c2ccc(CN3CCOCC3)cc2)nc2ccc(F)cc12	4 nM	0.5 mL/min/g	7.5 ×10⁻⁶ cm/s	41000 nM	71 µM (≈ 31.8 µg/mL)	99.1%	20.3 days	99.2%	9.3 days	–	–	–	–	–
O=C(NCCN1CCCC1)c1cc(NCCCCN2CCOCC2)nc2ccc(Cl)cc12	4 nM	2 mL/min/g	0.2 ×10⁻⁶ cm/s	–	217 µM (≈ 99.8 µg/mL)	99.7%	15 days	96%	9 days	13000 nM	< 1 mL/min/g	48%	6 days	EC50 (Plasmodium berghei [9]): 5 nM; EC50 (Plasmodium yoelii): 18 nM; EC50 (Plasmodium falciparum [10]): 104 nM; IC50 [12]: > 11000 nM; clearance [13]: 4 mL/min/kg; Vd [14]: 3.5 L/kg; half-life [15]: 12.5 h; Cmax [16]: 579 ng/mL; AUC [17]: 2940 ng·h/mL; Tmax [18]: 2 h; bioavailability [19]: 16%; Activity (Plasmodium berghei [20]): 99.8%; Survival (Plasmodium berghei [21]): 22 days; ED90 (Plasmodium berghei [24]): 2.6 mg/kg
O=C(NCCN1CCCC1)c1cc(-c2ccc(CN3CCOCC3)cc2F)nc2ccc(F)cc12	2 nM	< 0.5 mL/min/g	13.2 ×10⁻⁶ cm/s	–	208 µM (≈ 100 µg/mL)	–	–	–	–	41000 nM	1.5 mL/min/g	99.9%	14 days	CLH [25]: < 0.5 mL/min/g; clearance [26]: 32 mL/min/kg; Vd [27]: 10 L/kg; half-life [28]: 4 h; Cmax [29]: 29 ng/mL; Tmax [30]: 8 h; AUC [31]: 507 ng·h/mL; bioavailability [32]: 33%
